Consider three molecules from ChEMBL document CHEMBL3616374, “Structure-Activity Relationship Studies of Orally Active Antimalarial 2,4-Diamino-thienopyrimidines” (J Med Chem, 2015).

Data set [1] can be described thus: Metabolic stability of the compound in human liver microsomes at 0.1 uM after 30 mins by LC-MS/MS analysis. The class given is ADME. The note with it: read-out: Stability. A digest of the protocol: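 A one-point microsomal stability assay was used, expressed as the percentage of parent compound remaining after 30 min incubation.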
(In general: Liver microsomes are vesicles of endoplasmic reticulum, rich in cytochrome P450 enzymes.)

A short description of data set [2]: Cmax in BALB/C mouse at 50 mg/kg, po. The format is ADME, organism-based. Also noted: dose 50 mg/kg, route oral. Particulars: in vivo.
The nature of data set [3]: Selectivity index ratio of IC50 for African green monkey Vero cells to IC50 for Plasmodium falciparum NF54. The format is functional.
Data set [4] relates to Mus musculus. The data set is described as follows: Dose normalized AUC (0 to 5 hrs) in BALB/C mouse at 50 mg/kg, po. The note with it: in vivo. The class given is ADME, organism-based.
The next data set relates to Vero. As to the kind of experiment: Cytotoxicity against African green monkey Vero cells after 48 hrs by MTT assay. The note with it: chlorocebus sabaeus. The format is cell-based. On the technique in general: Formazan colour is commonly taken as a measure of viable cells.
In data set [5] the test system is Plasmodium berghei. The data set is described as follows: Antimalarial activity against GFP-transfected Plasmodium berghei ANKA infected in NMRI mouse assessed as reduction of parasitemia in blood at 50 mg/kg, po qd for 4 days by flow cytometry analysis. The format is functional. The arrangement: scale not given: the % may be the effect or the level left. A digest of the protocol:
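In P. berghei-infected mice, compound was dissolved or suspended in a standard non-solubilizing HPMC suspension vehicle and given orally once daily for 4 days (4 × 50 mg/kg). Parasitemia reduction was expressed as % relative to untreated control mice. Mean survival time in days was also recorded.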
For orientation: Flow cytometry measures light scatter and fluorescence of single cells or particles in a stream.

The nature of data set [6]: Solubility of the compound in 0.01 M HCl at pH 2. The format is physicochemical. A digest of the protocol:
(§1)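 Solubility was measured by a scaled-down shake flask method.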

The subject of data set [7] is Mus musculus. The data set is described as follows: Acute toxicity in GFP-transfected Plasmodium berghei ANKA infected NMRI mouse at 50 mg/kg, po qd for 4 days. The format is organism-based. The note with it: in vivo, 96 h. A digest of the protocol: (§2)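 P. berghei-infected mice dosed orally at 50 mg/kg once daily for 4 days. Compound was dissolved or suspended in a standard non-solubilizing HPMC suspension vehicle. Mice were watched for acute toxicity after dosing. Parasitemia reduction was calculated against untreated infected controls, and survival was recorded as mean survival time in days.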

Data set [8] in a line: AUC (0 to 24 hrs) in BALB/C mouse at 50 mg/kg, po. The format is ADME, organism-based. Also noted: time < 24 hr, dose 50 mg/kg, route oral. Particulars: in vivo.
Data set [9] can be described thus: Solubility of the compound in phosphate buffer at pH 6.5. The class given is physicochemical. In a few lines:
as §1

Data set [10] relates to Plasmodium falciparum. As to the kind of experiment: Antiplasmodial activity against multidrug-sensitive Plasmodium falciparum NF54 by [3H]-hypoxanthine incorporation assay. The class given is functional, organism-based. In a few lines:
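IC50 against P. falciparum NF54 was run with chloroquine and artesunate as reference drugs in every experiment. Values are the mean of at least 2 independent experiments.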

Data set [11] concerns Plasmodium berghei. The data set is described as follows: Antimalarial activity against GFP-transfected Plasmodium berghei ANKA infected in NMRI mouse assessed as mean survival time at 50 mg/kg, po qd for 4 days by flow cytometry analysis. The format is functional. In a few lines: as §2
In data set [12] the test system is Plasmodium falciparum. As to the kind of experiment: Antiplasmodial activity against multidrug-resistant Plasmodium falciparum K1 by [3H]-hypoxanthine incorporation assay. The format is functional, organism-based. A digest of the protocol: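 In vitro IC50 against the multidrug-resistant K1 strain of P. falciparum. Chloroquine and artesunate were run as reference drugs in every experiment. Values are means of ≥2 independent experiments.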

The nature of data set [13]: Intrinsic clearance in human liver microsomes assessed per mg of protein at 0.1 uM by LC-MS/MS analysis. The note with it: read-out: CLH. The class given is ADME.
The nature of data set [14]: Degradation half-life in human liver microsomes at 0.1 uM by LC-MS/MS analysis. The format is ADME.
Data set [15] addresses Voltage-gated inwardly rectifying potassium channel KCNH2 (Homo sapiens, UniProt Q12809). The data set is described as follows: Inhibition of human ERG expressed in CHO cells by patch clamp electrophysiology assay. The format is cell-based.
A short description of data set [16]: Partition coefficient, log D of the compound at pH 7.4 by HPLC chromatographic method. The format is physicochemical. The note with it: octanol/water. A digest of the protocol: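 logD was estimated by HPLC-DAD-MS.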

Converted amounts (≈) assume the structure as drawn.

Voltage-gated inwardly rectifying potassium channel KCNH2, sequence (Q12809 whole entry): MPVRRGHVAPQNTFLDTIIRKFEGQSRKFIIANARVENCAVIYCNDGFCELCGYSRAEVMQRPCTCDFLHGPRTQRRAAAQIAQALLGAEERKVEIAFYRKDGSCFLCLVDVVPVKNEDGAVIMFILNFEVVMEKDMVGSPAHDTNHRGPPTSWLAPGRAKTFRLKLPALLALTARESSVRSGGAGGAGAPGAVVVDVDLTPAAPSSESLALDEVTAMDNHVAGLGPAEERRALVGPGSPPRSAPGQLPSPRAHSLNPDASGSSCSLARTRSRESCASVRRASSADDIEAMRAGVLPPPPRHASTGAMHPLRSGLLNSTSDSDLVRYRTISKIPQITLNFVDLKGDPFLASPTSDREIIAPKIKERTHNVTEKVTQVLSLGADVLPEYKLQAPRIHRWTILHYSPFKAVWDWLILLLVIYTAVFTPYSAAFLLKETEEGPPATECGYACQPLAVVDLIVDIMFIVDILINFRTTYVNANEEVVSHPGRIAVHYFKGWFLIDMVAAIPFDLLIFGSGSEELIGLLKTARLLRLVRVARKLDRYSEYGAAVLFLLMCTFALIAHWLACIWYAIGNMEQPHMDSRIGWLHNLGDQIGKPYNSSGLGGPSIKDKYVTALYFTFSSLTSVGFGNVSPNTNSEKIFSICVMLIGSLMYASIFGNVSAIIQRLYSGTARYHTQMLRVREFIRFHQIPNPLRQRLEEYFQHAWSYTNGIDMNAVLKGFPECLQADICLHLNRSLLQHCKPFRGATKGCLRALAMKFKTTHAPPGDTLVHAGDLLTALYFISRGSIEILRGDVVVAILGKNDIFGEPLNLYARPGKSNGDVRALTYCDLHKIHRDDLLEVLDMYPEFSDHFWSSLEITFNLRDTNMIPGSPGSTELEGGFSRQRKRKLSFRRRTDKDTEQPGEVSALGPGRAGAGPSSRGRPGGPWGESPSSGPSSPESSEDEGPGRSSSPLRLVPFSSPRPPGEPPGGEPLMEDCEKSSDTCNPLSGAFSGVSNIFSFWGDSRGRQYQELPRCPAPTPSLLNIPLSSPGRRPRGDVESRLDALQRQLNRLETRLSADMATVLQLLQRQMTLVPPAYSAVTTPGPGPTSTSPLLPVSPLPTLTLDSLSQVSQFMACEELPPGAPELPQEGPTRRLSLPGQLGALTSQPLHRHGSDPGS

What is called Cmax is the peak of the concentration-time curve. In general, solubility refers to the concentration that dissolves in the medium under given conditions. The AUC(0-t) is exposure summed from dosing to a finite time, without extrapolation to infinity. As usually defined, the IC50 is the concentration that inhibits the measured activity by half. For `CNc1nc(N2CCC(N)CC2)c2sc(-c3ccc(C(F)(F)F)cc3)cc2n1`, the remaining at 0.5 h, 0.1 µM in data set [1] amounted to 93%. In addition, the Cmax in data set [2] stood at 3690 nM. Besides, in data set [3], the “Ratio IC50” value is given as greater than 100. The AUC/dose with Mus musculus [4] is reported as 7.63 min.ug/ml/(mg/kg). Further, the Activity entry was “Non-toxic” in the data set with Vero, 81% with Plasmodium berghei [5] and “Non-toxic” in the data set on Mus musculus [7]. Moreover, the solubility in [6] is greater than 200 µg/mL; in data set [9], 17 µg/mL (≈ 41.7 µM). Further, the area under the curve AUC(0-t) at 24 h in [8] stood at 78.2 µM·h. Also, the half-inhibitory concentration (IC50) in the data set on Plasmodium falciparum [10] turned out to be 42 nM. Further, the MSD with Plasmodium berghei [11] was 7 days.
As for `CNc1nc(NC2CCNCC2)c2sc(-c3ccc(C(F)(F)F)cc3)cc2n1`, the remaining at 0.5 h, 0.1 µM in data set [1] turned out to be 84%. This molecule gave a Cmax in [2] of 2470 nM. For the same molecule, the values for the IC50 in the data set on Plasmodium falciparum [12] and in the data set with Plasmodium falciparum [10] were 24 nM and 19 nM, respectively. In addition, the “Ratio IC50” value in data set [3] was greater than 100. For the same molecule, the AUC/dose with Mus musculus [4] is on record as 4.24 min.ug/ml/(mg/kg). For the same molecule, the results for the Activity entry in the data set with Vero, in the data set on Plasmodium berghei [5] and with Mus musculus [7] were “Non-toxic”, 99.7% and “Non-toxic”, respectively. For the same molecule, the figures for the solubility in data set [6] and in data set [9] were 218 µg/mL (≈ 535 µM) and 147 µg/mL (≈ 361 µM), respectively. The same molecule came in with an AUC(0-t) at 24 h in data set [8] of 25 µM·h. The MSD in the data set with Plasmodium berghei [11] is 12 days.
In general, half-life refers to how long it takes for the measured level to halve. For orientation: chromatographic logD means lipophilicity estimated from chromatographic retention. Turning to `Nc1nc(N2CCC(N)CC2)c2sc(-c3ccc(C(F)(F)F)cc3)cc2n1`, the remaining at 0.5 h, 0.1 µM in data set [1] was 100%. Besides, the microsomal CLint at 0.1 µM in [13] is less than 11.6 µL/min/mg. This molecule displayed a maximum concentration (Cmax) in data set [2] of 1360 nM. Also, the IC50 with Plasmodium falciparum [12] is 33 nM; in the data set on Plasmodium falciparum [10], 20 nM; in data set [15], 6100 nM. Besides, the “Ratio IC50” value in [3] is listed as greater than 100. For the same molecule, the AUC/dose in the data set on Mus musculus [4] is reported as 2.63 min.ug/ml/(mg/kg). In addition, the Activity entry in the data set on Vero is “Non-toxic”; in the data set on Plasmodium berghei [5] it was 99.8%. The solubility in [6] and in [9] was 134 µg/mL (≈ 341 µM) throughout. In data set [14], this molecule had a half-life at 0.1 µM greater than 2.5 h. In [8], this molecule yielded an area under the curve AUC(0-t) at 24 h of 21.6 µM·h. The MSD in the data set with Plasmodium berghei [11] was 26 days. In data set [16], the chromatographic logD is 2.4.
